The list is not random: actives were taken first. Their share in the collection is about 2.3%.
Autophagy HCS: autophagy modulators in MEF cells, primary screen, imaging, high-content, MEF GFP-LC3 | AID 463193, 2010 | MEF GFP-LC3 puncta imaging; test concentration mostly 10 µM | calls only at 10 µM (by protocol) | hit rate 0.98% among 190,000;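 active = percentage of spot-positive cells more than 3 SD above its plate mean, without a fluorescence outlier flag or 80% toxicity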;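 note: spot-positive cell cutoff set from DMSO-treated cells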
ROMK primary: ROMK potassium channel modulators, primary screen, cell-based, thallium flux, MLSMR library | ATP-sensitive inward rectifier potassium channel 1 (Homo sapiens), P48048 | Tet-inducible ROMK, thallium flux fluorescence; actives lie on both sides | B-score at 10 µM | hit rate 2% among 130,000;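 active = signal ratio slope over the read window, or its plate-corrected B-score, at least 3 SD from the plate mean, either direction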;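 note: B-score of the F/F0 ratio slope over 7 to 12 s after thallium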
SDO1 yeast rescue: growth rescue of sdo1-depleted yeast, primary screen, S. cerevisiae, bone marrow failure model; S. cerevisiae sdo1-depleted JHY4D growth rescue, OD600 30 h; hits give high values; pdr5 snq2 efflux-pump mutant strain; AID 817, 2007; z-score at 10 µM; hit rate 0.21% among 140,000;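 active = z-score above 3 at both the 24 hr and the 30 hr optical density reads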;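 note: z-score against mean and SD of all compound wells on the same plate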
Insulin prom up: insulin promoter activators in MIN6 cells, imaging, high-content screening, mouse beta cells. MIN6 insulin promoter-GFP reporter; hits give high values. AID 1625, 2009. hit rate 0.3% among 190,000. z-score at 5 µM;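 active = z-score above 3 at 5 µM with at least 500 cells counted in the well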
ABCB1 block: ABCB1 efflux pump inhibitors, primary screen, cell-based, multiplex, flow cytometry, ABCG2 counter-screen. CCRF-Adr cells, JC-1 efflux. inhibition, % at 6.6 µM. hit rate 0.067% among 190,000. AID 1326, 2008; in the data active = inhibition above about 40%;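 note: 0% = vehicle and 100% = reference inhibitor; higher value means more JC-1 retained so stronger ABCB1 efflux block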
ABCG2 inh: ABCG2 efflux pump inhibitors, primary screen, multiplex with ABCB1, IgMXP3 cells, flow cytometry; JC-1 efflux; inhibition, % at 6.6 µM; hit rate 0.1% among 190,000; AID 1325, 2008;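 active = inhibition above 80%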;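 note: 0% = DMSO and 100% = nicardipine control wells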
Target sequence (Q9UNQ0 whole entry, looked up): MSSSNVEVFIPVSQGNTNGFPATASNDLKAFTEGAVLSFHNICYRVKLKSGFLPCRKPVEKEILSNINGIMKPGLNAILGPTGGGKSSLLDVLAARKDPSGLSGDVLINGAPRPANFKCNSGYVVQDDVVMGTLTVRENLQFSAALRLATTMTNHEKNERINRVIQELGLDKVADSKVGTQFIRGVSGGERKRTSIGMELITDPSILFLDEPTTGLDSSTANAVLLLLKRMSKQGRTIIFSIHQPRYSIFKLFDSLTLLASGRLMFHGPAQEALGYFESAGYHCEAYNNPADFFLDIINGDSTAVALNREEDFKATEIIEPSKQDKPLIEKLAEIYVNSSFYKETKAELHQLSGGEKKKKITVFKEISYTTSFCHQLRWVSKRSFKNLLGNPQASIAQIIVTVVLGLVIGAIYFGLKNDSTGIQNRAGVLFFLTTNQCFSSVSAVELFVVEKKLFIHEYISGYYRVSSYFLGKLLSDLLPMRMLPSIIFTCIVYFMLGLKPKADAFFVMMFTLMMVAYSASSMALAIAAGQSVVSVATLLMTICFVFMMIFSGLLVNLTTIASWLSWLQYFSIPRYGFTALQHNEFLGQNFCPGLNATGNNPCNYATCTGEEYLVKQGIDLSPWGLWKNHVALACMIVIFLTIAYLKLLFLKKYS
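Measure – % inhibition of efflux relative to nicardipine and DMSO · Test system – ABCG2 IgMXP3 and barcoded ABCB1 CCRF-Adr cell mix · Control set – nicardipine as high control, DMSO as low control · Compound – one concentration, 6.6 µM final · Signal – flow cytometry of retained JC-1 fluorescence · Timing – 10 min exposure at 25 °C with rotation, no wash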
ROMK hit retest: ROMK channel modulator hit retest, confirmation, cell-based, thallium flux, duplicate, resupplied hits; fluorescence ratio; hits give low values; shares compounds with ROMK primary; normalized thallium flux (F/F0 slope) at 10 µM; hit rate 54% among 3,000; AID 1917, 2009;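 active = Flux at 10 µM at least 3 SD below or above vehicle control mean in one or both replicates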
* hit, by the source's call; i = inactive; ? = inconclusive; . = not tested or not shown; + = active, no number.

SMILES	Autophagy HCS	ROMK primary	SDO1 yeast rescue	Insulin prom up	ABCB1 block	ABCG2 inh	ROMK hit retest
Cc1ccc(NC(=O)CCC(=O)NNC(=O)COc2ccccc2)cc1C	i	1.1	0.98	0.24	0	5	.
O=C(/C=C/c1ccncc1)c1ccc2c(c1)OCCO2	i	-2.7*	.	0.05	1	7	0.053*
CCN(CC)CCNC(=O)c1ccc(Sc2ccc(Cl)cc2)c(NC(C)=O)c1	i	0.71	.	0.38	0	1	.
COc1ccc(/C=C/C(=O)OCC(=O)NCC2CCCO2)cc1 (stereo not drawn)	i	-0.16	0.47	0.1	1	7	.
O=C1OCC2=C1C(c1ccc(F)cc1)CC(=O)N2c1ccccc1 (stereo not drawn)	i	3.1*	.	0.05	0	3	0.084
CCCSC(=S)c1c(C)[nH]n(-c2ccccc2)c1=O	.	.	.	.	.	.	0.12*
Cc1ccc2[nH]c3c(N4CCN(Cc5ccc6c(c5)OCO6)CC4)ncnc3c2c1	i	-3.8*	-1.5	?	1	-4	0.061*
CCCCC(c1nnnn1C1CCCC1)N1CCN(C2CCCCC2)CC1 (stereo not drawn)	i	-4.1*	1.1	-0.07	1	7	0.063*
O=C(O)CCCN1C(=O)/C(=C/c2cn(-c3ccccc3)nc2-c2cccs2)SC1=S	i	-3.4*	.	0.04	-1	-4	?
CC(OC(=O)c1cc(=O)[nH]c2ccccc12)C(=O)c1ccccc1 (stereo not drawn)	i	-0.87	.	-0.4	1	4	.
CC(=O)Nc1ccc(/C=C2\Sc3ccccc3C2=O)cc1	.	1.3	.	0.13	.	.	.
CC(C(=O)NC1CCCc2ccccc21)N1CCN(Cc2ccc3c(c2)OCO3)CC1 (stereo not drawn)	i	-3*	-0.15	?	1	1	0.058*
O=C1CC(=O)N(CCc2ccccc2)C(=O)N1CCc1ccccc1	i	0.36	1.1	1.4	-1	-2	.
COC(=O)C1=C(N)OC2=C(C(=O)CC(C)(C)C2)C1c1ccccc1OCC#N (stereo not drawn)	i	-0.081	.	0.3	1	3	.
OCC1CCCCN1CCNCc1cn[nH]c1-c1cccc2ccccc12 (stereo not drawn)	.	.	.	-0.5	.	.	.
N#C/C(=C\c1ccc(OCc2cccc(C(=O)O)c2)cc1)C(=O)NCc1ccco1	.	.	.	0.17	.	.	0.039*
N#C/C(=C\c1ccccc1Cl)C(=O)NC(=O)Oc1ccccc1	i	-4.3*	-0.37	0.01	1	5	0.046*
Cc1cc(/C=c2\sc3nc4ccccc4n3c2=O)c(C)n1-c1ccc(C(=O)O)cc1	i	2.5	.	0.45	1	2	.
O=C(O)CCn1nnc2ccccc21	.	.	.	0.78	.	.	.
COc1ccc(/C=N/NC(=O)c2cccc(OC(F)(F)C(F)F)c2)cc1O	i	1.8*	0.08	-0.2	0	0	0.089
Cc1ccc(OC(=S)Nc2ccc(F)cc2)cc1	i	-0.82	-0.82	.	0	2	.
CC(=O)c1sc2nsc(SCCN3CCCCC3)c2c1N	.	.	.	-0.45	.	.	0.053*
CCOC(=O)CSc1nc(-c2ccccc2)ns1	i	0.32	.	0.67	0	1	.
CCn1nc(C)c(NC(=O)c2cnn3c(C(F)F)cc(-c4ccccc4)nc23)c1C	i	0.0017	.	-1.6	0	-1	.
CCOC(=O)c1ccccc1NC(=S)N1CCC(C)CC1	i	0.17	0.05	-0.39	0	0	.

Screens from PubChem.
